The entries come from a sample that favours hits as a whole.
Lung fibro prol = blocks proliferation of human lung fibroblasts | LL 47 human lung fibroblast viability, ATP luminescence; stronger effect = lower value | 1.1% of 85,000 active | viability, % at 10 µM;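 active means viability at or below 50% in the single dose screen; inactive means viability above 50%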;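 further: compound exposure lasted 72 h before the ATP readout; 100% = median luminescence of untreated cell-only wells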
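test system = LL 47 human lung fibroblasts | amount = 1,150 fibroblasts seeded per well | medium = 15% FBS in IMEM | times = overnight cell rest, 72 h compound treatment at 37 °C | measured by = CellTiter-Glo luminescence measuring cellular ATP | read-out = viability percentage against median untreated-cell control | benchmarks = cell-only wells, no compound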
HCT116 bCat-KO = beta-catenin-lacking colon tumor cell growth suppression. HCT116 beta-catenin knockout viability, CellTiter-Glo, 60 h; stronger effect = lower value. 1.5% of 140,000 active. viability, % at 10 µM. AID 818;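 active means viability at or under a set limit, the compound median less 4 SD, cut at about 6% in these data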;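 further: 0% = Hyamine 1622 control at 20 µM and 100% = untreated cell control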
H69AR inhibit = growth inhibitors of human H69AR lung tumor cells. 6% of 85,000 active. viability, % at 10 µM. H69AR lung tumor viability, ATP luminescence, 72 h; stronger effect = lower value;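 active means viability at or below 40%; inactive means viability above 40%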;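 further: multidrug resistant small cell line overexpressing MRP-1 efflux transporter; 100% = mean luminescence of untreated control wells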
HUVEC prolif 384 = inhibitors of human endothelial cell proliferation; HUVEC proliferation, CellTiter-Glo luminescence, 72 h; stronger effect = lower value; viability, % at 10 µM (by protocol); 1.1% of 86,000 active; AID 648;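 active means viability at or below 30%; inactive means viability above 30%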;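 further: 100% = median luminescence of DMSO-only cell control wells on each plate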
HCT116 PTEN-null = growth suppressors of cells with PTEN tumor suppressor deletion; viability, % at 10 µM; HCT116 PTEN-null viability, CellTiter-Glo, 60 h; stronger effect = lower value; 1.2% of 140,000 active;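 active means viability at or below a set limit, 4 SD under the median of all tested compounds, cut at about 3.7% in these data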;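 further: PTEN knockout HCT116 line with beta catenin targeted HCT116 as companion control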
* hit, by the source's call; / = no result shown.

SMILES | Lung fibro prol | HCT116 bCat-KO | H69AR inhibit | HUVEC prolif 384 | HCT116 PTEN-null
COc1ccc(Nc2ncnc3ccccc23)c(OC)c1 | 92 | 92 | 59 | 79 | 81
CC1CCN(c2c(NCc3ccc(C(=O)N4c5ccccc5CC4C)cc3)c(=O)c2=O)CC1 (configuration not stated) | 92 | 77 | 34* | 86 | 86
COc1ccc(N2C(=O)NC3CC2(C)Oc2ccc(Br)cc23)cc1OC (configuration not stated) | 83 | 90 | 38* | 91 | 88
COc1cc(C(=O)Nc2ccc(-c3nc4cc(C)ccc4o3)c(O)c2)cc(OC)c1OC | 85 | 13 | 24* | 80 | 11
CCOC(=O)N1CC=C2C(C#N)=C(N)C(C#N)(C#N)[C@H](c3cccs3)C2C1 (some centres not stated) | 92 | 93 | 37* | 83 | 86
O=C(CCl)Nc1ccccc1Sc1ccc(Cl)cc1 | / | 2.1* | / | / | 2.5*
Cn1c(NCC(O)c2ccccc2)nc2c1c(=O)n(Cc1ccc(Cl)c(Cl)c1)c(=O)n2C (configuration not stated) | 90 | / | 13* | 48 | /
CCOC(=O)CSC1=C(C#N)C(c2ccccc2OCC)C(C#N)C(=O)N1 (configuration not stated) | 93 | 95 | 27* | 70 | 91
Nc1cc2nsnc2cc1Br | / | 1.8* | / | / | 10
CCc1cc(OCCCCNCc2ccccc2)ccc1Cl | / | 23 | / | / | 42
CCc1cccc(CC)c1NC(=O)COC(=O)c1cccc(S(=O)(=O)N2CCc3ccccc3C2)c1 | / | 72 | / | / | 69
COc1ccc(-n2nnnc2SCC(=O)Nc2ccc3c(c2)OCCO3)cc1OC | 99 | 77 | 21* | 91 | 87
Cc1noc(C)c1S(=O)(=O)N1CCC(C(=O)N2CCN(c3ccccc3Cl)CC2)CC1 | 102 | 65 | 8.4* | 98 | 79
Cn1c(=O)c2c(nc(NCc3ccc4c(c3)OCO4)n2Cc2ccccc2Cl)n(C)c1=O | 89 | 81 | 38* | 65 | 93
COc1ccc2ncc(OC(C)=O)cc2c1 | / | 94 | / | / | 103
CNc1ccc(Br)cc(C(=O)/C=C/c2ccc3c(c2)OCO3)c1=O | / | 8 | / | / | 12
O=C(CSc1nc2ccc(NC(=O)CSc3nnnn3Cc3ccccc3)cc2s1)Nc1ccccc1 | 75 | 76 | 107 | 59 | 74
CC(=O)c1c(C)nc(-c2ccc3c(c2)OCO3)n1O | 105 | 92 | 84 | 81 | 93
COc1ccc(OC)c(S(=O)(=O)Nc2ccc(Oc3ccccc3)cc2)c1 | 92 | 85 | 94 | 91 | 71
COc1cc(Cl)c(C)cc1NC(=O)CSc1cc(Cl)ccc1Cl | / | 75 | / | / | 67
Cn1c(=O)n(C)c2cc(NC(=O)CSc3nnc(-c4ccccc4O)n3-c3ccccc3)ccc21 | 90 | 60 | 33* | 75 | 63
O=C(OCC(=O)N1CCN(C(=O)c2ccco2)CC1)C1=COCCO1 | 100 | 101 | 111 | 91 | 110
CC(c1nnc(SCC(=O)N2CC(=O)Nc3ccccc32)n1Cc1ccccc1)N(C)C (configuration not stated) | 102 | 101 | 70 | 104 | 107
CCCNCC1C(Oc2ccc(Cl)cc2)C(=O)N1c1ccccc1C (configuration not stated) | / | 70 | / | / | 64
COc1cccc(-c2ccc(C#N)c(SCC(=O)NCCc3cccc(Cl)c3)n2)c1 | / | 71 | / | / | 73
SMILES | Lung fibro prol | HCT116 bCat-KO | H69AR inhibit | HUVEC prolif 384 | HCT116 PTEN-null
CCCN(CCC)S(=O)(=O)c1ccc(C(=O)Nc2nnc(CSC)o2)cc1 | 84 | 36 | 32* | 61 | 24
CCOc1ccc(S(=O)(=O)N2CCc3ccccc3C2)cc1 | 102 | 96 | 86 | 107 | 101
Cc1ccc(OCC(=O)Nc2ccc(O)c(-c3nc4ccccc4o3)c2)cc1 | 54 | 86 | 13* | 3.0* | 71
Cc1nn2c(Nc3ccc(F)cc3)c3c(nc2c1-c1ccccc1)CCC3 | / | 93 | / | / | 80
Cn1c(=O)c2c3c(sc2n2c(SCC(N)=O)nnc12)CC(C(C)(C)C)CC3 (configuration not stated) | 89 | 1.4* | 66 | 73 | 5
COc1ccccc1-c1nnc(NC(=O)c2ccccc2F)o1 | 88 | 69 | 1.9* | 96 | 84
Cc1ccccc1C(=O)c1cccn1CC(=O)NCc1ccco1 | 96 | 85 | 90 | 89 | 91
Cc1ccc(Nc2nc(N)nc(CN3CCC(C)CC3)n2)c(C)c1 | 94 | 93 | 33* | 86 | 86
CCOc1ccccc1C(=O)N1CCN=C1SCc1cccnc1 | 94 | 108 | 96 | 94 | 102

Source: PubChem (SRMLSC)
